Measured values reported in ChEMBL document CHEMBL3046081, “Phytotoxic effect, uptake, and transformation of biochanin A in selected weed species” (J Agric Food Chem, 2012).
Calls of active or inactive are those of the source. The calls are words filed in the database; no cut-off is given here.

Tests used:
Shoot [1] = assay: Drug metabolism in Echinochloa crus-galli (barnyard grass) shoot assessed as transformation to genistein at 400 uM after 14 days measured per gm of dry weight by LC-MS analysis; assay type: ADME; details: 336 h
In short: (§1)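 Pregerminated seeds, 14 per container, transplanted onto 0.5% agar medium containing biochanin A. Grown at 24 ± 1 °C under a 16 h light/8 h dark photoperiod and harvested 14 days after transplanting. Roots and shoots collected separately, blotted, washed twice, then freeze-dried. Tissue extracted by ASE at 40 °C and analysed by LC-ESI-MS against commercial standards. Two replicates per treatment.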

Shoot [2] = assay: Drug metabolism in Echinochloa crus-galli (barnyard grass) shoot assessed as transformation to genistein at 20 uM after 14 days measured per gm of dry weight by LC-MS analysis; assay type: ADME; details: 336 h; in short: as §1
Shoot [3] = assay: Drug metabolism in Geranium molle shoot assessed as transformation to genistein at 400 uM after 14 days measured per gm of dry weight by LC-MS analysis; assay type: ADME; details: 336 h; in short: as §1
Geranium molle = assay: Phytotoxicity against Geranium molle assessed as root growth inhibition after 2 weeks by agar medium bioassay; assay type: functional, organism-based; details: 336 h
In short: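 Agar bioassay with eight biochanin A doses (0–400 µM). Seeds were pregerminated 48 h at room temperature, then 10 seedlings (1–2 mm radicle) were placed per Petri dish. Plants grew 2 weeks at 24 ± 1 °C under a 16 h light/8 h dark cycle. Root length was measured, and EC values were taken from a four-parameter log-logistic nonlinear regression fit.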

Shoot [4] = assay: Drug metabolism in Silene noctiflora shoot assessed as transformation to sissotrin at 400 uM after 14 days measured per gm of dry weight by LC-MS analysis; assay type: ADME; details: 336 h
In short: (§2)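 Pregerminated seeds (14 per container) were grown on 20 mL 0.5% agar medium containing biochanin A, at 24 ± 1 °C with a 16 h light/8 h dark cycle. There were two replicates per treatment: 14 containers for S. noctiflora, 9 for G. molle and E. crus-galli. At 14 days, roots and shoots were harvested separately, washed, blotted and freeze-dried. Extraction was ASE at 40 °C, 1600 psi, 3 cycles. Analysis was LC-ESI-MS SIM against standards.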

Shoot [5] = assay: Drug metabolism in Silene noctiflora shoot assessed as transformation to sissotrin at 20 uM after 14 days measured per gm of dry weight by LC-MS analysis; assay type: ADME; details: 336 h; in short: as §2
Root [6] = assay: Drug metabolism in Echinochloa crus-galli (barnyard grass) root assessed as transformation to sissotrin at 400 uM after 14 days measured per gm of dry weight by LC-MS analysis; assay type: ADME; details: 336 h; in short: as §1
Shoot [7] = assay: Drug metabolism in Silene noctiflora shoot assessed as transformation to genistein at 20 uM after 14 days measured per gm of dry weight by LC-MS analysis; assay type: ADME; details: 336 h; in short: as §1
Root [8] = assay: Drug metabolism in Geranium molle root assessed as transformation to sissotrin at 400 uM after 14 days measured per gm of dry weight by LC-MS analysis; assay type: ADME; details: 336 h; in short: as §1
Root [9] = assay: Drug metabolism in Silene noctiflora root assessed as transformation to sissotrin at 20 uM after 14 days measured per gm of dry weight by LC-MS analysis; assay type: ADME; details: 336 h; in short: as §1
Shoot [10] = assay: Drug metabolism in Geranium molle shoot assessed as transformation to p-coumaric acid at 400 uM after 14 days measured per gm of dry weight by LC-MS analysis; assay type: ADME; details: 336 h; in short: as §1
Root [11] = assay: Drug metabolism in Geranium molle root assessed as transformation to p-coumaric acid at 400 uM after 14 days measured per gm of dry weight by LC-MS analysis; assay type: ADME; details: 336 h; in short: as §1
Shoot [12] = assay: Drug metabolism in Echinochloa crus-galli (barnyard grass) shoot assessed as transformation to pratensein at 400 uM after 14 days measured per gm of dry weight by LC-MS analysis; assay type: ADME; details: 336 h; in short: as §1
Shoot [13] = assay: Drug metabolism in Geranium molle shoot assessed as transformation to genistein at 20 uM after 14 days measured per gm of dry weight by LC-MS analysis; assay type: ADME; details: 336 h; in short: as §1
Shoot [14] = assay: Drug metabolism in Silene noctiflora shoot assessed as transformation to genistein at 400 uM after 14 days measured per gm of dry weight by LC-MS analysis; assay type: ADME; details: 336 h; in short: as §1
Root [15] = assay: Drug metabolism in Echinochloa crus-galli (barnyard grass) root assessed as transformation to genistein at 20 uM after 14 days measured per gm of dry weight by LC-MS analysis; assay type: ADME; details: 336 h; in short: as §1
Shoot [16] = assay: Drug metabolism in Echinochloa crus-galli (barnyard grass) shoot assessed as transformation to dihydrobiochanin A at 400 uM after 14 days measured per gm of dry weight by LC-MS analysis; assay type: ADME; details: 336 h; in short: as §1
Shoot [17] = assay: Drug metabolism in Echinochloa crus-galli (barnyard grass) shoot assessed as transformation to dihydrobiochanin A at 20 uM after 14 days measured per gm of dry weight by LC-MS analysis; assay type: ADME; details: 336 h; in short: as §1
Shoot [18] = assay: Drug metabolism in Silene noctiflora shoot assessed as transformation to dihydrobiochanin A at 400 uM after 14 days measured per gm of dry weight by LC-MS analysis; assay type: ADME; details: 336 h; in short: as §1
Shoot [19] = assay: Drug metabolism in Silene noctiflora shoot assessed as transformation to dihydrobiochanin A at 20 uM after 14 days measured per gm of dry weight by LC-MS analysis; assay type: ADME; details: 336 h; in short: as §1
Shoot [20] = assay: Drug metabolism in Echinochloa crus-galli (barnyard grass) shoot assessed as transformation to pratensein at 20 uM after 14 days measured per gm of dry weight by LC-MS analysis; assay type: ADME; details: 336 h; in short: as §1
Shoot [21] = assay: Drug metabolism in Echinochloa crus-galli (barnyard grass) shoot assessed as transformation to sissotrin at 400 uM after 14 days measured per gm of dry weight by LC-MS analysis; assay type: ADME; details: 336 h; in short: as §1
Shoot [22] = assay: Drug metabolism in Echinochloa crus-galli (barnyard grass) shoot assessed as transformation to sissotrin at 20 uM after 14 days measured per gm of dry weight by LC-MS analysis; assay type: ADME; details: 336 h; in short: as §1
Shoot [23] = assay: Drug metabolism in Geranium molle shoot assessed as transformation to sissotrin at 400 uM after 14 days measured per gm of dry weight by LC-MS analysis; assay type: ADME; details: 336 h; in short: as §1
Shoot [24] = assay: Drug uptake in Echinochloa crus-galli (barnyard grass) shoot at 400 uM after 14 days measured per gm of dry weight by LC-MS analysis; assay type: ADME; details: 336 h; in short: as §2
Shoot [25] = assay: Drug uptake in Geranium molle shoot at 400 uM after 14 days measured per gm of dry weight by LC-MS analysis; assay type: ADME; details: 336 h; in short: as §2
Shoot [26] = assay: Drug uptake in Geranium molle shoot at 20 uM after 14 days measured per gm of dry weight by LC-MS analysis; assay type: ADME; details: 336 h; in short: as §2
Root [27] = assay: Drug uptake in Echinochloa crus-galli (barnyard grass) root at 400 uM after 14 days measured per gm of dry weight by LC-MS analysis; assay type: ADME; details: 336 h; in short: as §2
Root [28] = assay: Drug uptake in Echinochloa crus-galli (barnyard grass) root at 20 uM after 14 days measured per gm of dry weight by LC-MS analysis; assay type: ADME; details: 336 h; in short: as §2
Root [29] = assay: Drug uptake in Silene noctiflora root at 20 uM after 14 days measured per gm of dry weight by LC-MS analysis; assay type: ADME; details: 336 h; in short: as §2
Lolium perenne = assay: Phytotoxicity against Lolium perenne (perennial ryegrass) assessed as root growth inhibition at 100 to 400 uM after 2 weeks by agar medium bioassay; assay type: functional, organism-based
In short: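 Agar bioassay with eight biochanin A doses (0–400 µM). Seeds were pregerminated 48 h at room temperature, then 10 seedlings were placed per Petri dish and grown 2 weeks at 24 ± 1 °C under a 16 h light/8 h dark cycle. […]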

Root [30] = assay: Drug metabolism in Echinochloa crus-galli (barnyard grass) root assessed as transformation to pratensein at 400 uM after 14 days measured per gm of dry weight by LC-MS analysis; assay type: ADME; details: 336 h; in short: as §1

With `COc1ccc(-c2coc3cc(O)cc(O)c3c2=O)cc1` [BIOCHANIN] the Drug metabolism (Shoot [1]) was 0.2 µmol, the Drug metabolism (Shoot [2]) was 0.28 µmol and the Drug metabolism (Shoot [3]) was 0.12 µmol. It also gave an EC25 (Geranium molle) of over 400 µM, an EC50 (Geranium molle) of over 400 µM and a Drug metabolism (Shoot [4]) of 4.34 µmol. For the same compound, the Drug metabolism (Shoot [5]) was 2.36 µmol, the Drug metabolism (Root [6]) was 1 µmol and the Drug metabolism (Shoot [7]) was 0.24 µmol. The Drug metabolism (Root [8]) was 123.61 µmol, the Drug metabolism (Root [9]) was 1.72 µmol and the Drug metabolism (Shoot [10]) was 0.03 µmol. It also gave a Drug metabolism (Root [11]) of 0.05 µmol, a Drug metabolism (Shoot [12]) of 0.24 µmol and a Drug metabolism (Shoot [13]) of 0.09 µmol. It also gave a Drug metabolism (Shoot [14]) of 0.15 µmol, a Drug metabolism (Root [15]) of 0.07 µmol and a Drug metabolism (Shoot [16]) of 0.27 µmol. The Drug metabolism (Shoot [17]) was 0 µmol, the Drug metabolism (Shoot [18]) was 0.02 µmol and the Drug metabolism (Shoot [19]) was 0 µmol. The Drug metabolism (Shoot [20]) was 0.47 µmol, the Drug metabolism (Shoot [21]) was 0 µmol and the Drug metabolism (Shoot [22]) was 0 µmol. The Drug metabolism (Shoot [23]) was 2.41 µmol, the Drug uptake (Shoot [24]) was 0.67 µmol and the Drug uptake (Shoot [25]) was 1.13 µmol. The Drug uptake (Shoot [26]) was 1 µmol, the Drug uptake (Root [27]) was 2.13 µmol and the Drug uptake (Root [28]) was 1.75 µmol. For the same compound, the Drug uptake (Root [29]) was 4.65 µmol, the Activity (Lolium perenne) was “inactive” and the Drug metabolism (Root [30]) was 0.35 µmol.
